Experimental data: ChEMBL document CHEMBL3046889, “Structure-activity relationships of phenylcyclohexene and biphenyl antitubulin compounds against plant and mammalian cells” (Bioorg Med Chem Lett, 2001)
The source made the active and inactive calls. The calls are words filed in the database; no cut-off is given here.

Legend:
HCT-116 = test: Antitumor activity against Homo sapiens (human) HCT116 cells; assay type: functional, cell-based
Outline: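 Cytotoxicity toward human HCT116 colon cancer cells measured by sulforhodamine B assay in 96-well format.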

Nicotiana tabacum [1] = test: Inhibition of Nicotiana tabacum (tobacco) root growth assessed as inhibition of root elongation; assay type: functional, organism-based
Outline: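 In vitro tobacco root growth assay on germinating seeds; root elongation scored, EC50 derived.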

Tubulin (Bos taurus) [2] = test: Inhibition of Bos taurus (bovine) brain tubulin polymerization at 200 uM
Nicotiana tabacum [3] = test: Mitotic arrest in Nicotiana tabacum (tobacco) root suspension-cultured cells assessed as accumulation of cells in metaphase by cytological staining assay; assay type: functional
Outline: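 Suspension-cultured tobacco cells were treated with the compound, and their chromosomes were cytologically stained. The read-out was mitotic index, meaning the fraction of cells in mitosis, with arrest scored as cells accumulating in metaphase.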

Tubulin (Bos taurus) [4] = test: Displacement of [3H]colchicine from Bos taurus (bovine) brain tubulin by competition assay

What does the source list for `COc1ccc(-c2ccc(OC)c(OC)c2OC)c(C#N)c1`?
EC50 (HCT-116; Homo sapiens, HCT-116): 0.58 µM; EC50 (Nicotiana tabacum [1]; Nicotiana tabacum): > 100 µM

With `COc1ccc(-c2ccc(OC)c(OC)c2OC)c([N+](=O)[O-])c1` as the compound, how does the EC50 (HCT-116; Homo sapiens, HCT-116) read?
The EC50 was 2.65 µM.

And the EC50 (Nicotiana tabacum [1]; Nicotiana tabacum)?
The EC50 was greater than 100 µM.

How did the EC50 (HCT-116; Homo sapiens, HCT-116) turn out when `COc1ccc(-c2ccccc2[N+](=O)[O-])c(OC)c1OC` was run?
The EC50 was 19.6 µM.

And the EC50 (Nicotiana tabacum [1]; Nicotiana tabacum)?
The EC50 was 52 µM.

Which EC50 (HCT-116; Homo sapiens, HCT-116) does the source give for `COc1ccc(-c2ccccc2C#N)c(OC)c1OC` here?
Its EC50 is 13.8 µM.

And the EC50 (Nicotiana tabacum [1]; Nicotiana tabacum)?
The EC50 was greater than 100 µM.

Which EC50 (HCT-116; Homo sapiens, HCT-116) does the source give for `COc1ccc(-c2ccc(OC)c(OC)c2OC)c(C)c1` here?
Its EC50 is 0.78 µM.

And the EC50 (Nicotiana tabacum [1]; Nicotiana tabacum)?
The EC50 was greater than 100 µM.

How did the EC50 (HCT-116; Homo sapiens, HCT-116) turn out when `O=[N+]([O-])[C@@H]1CC=CC[C@H]1c1ccccc1` (mixture of isomers) was run?
The EC50 was 174 µM.

And the EC50 (Nicotiana tabacum [1]; Nicotiana tabacum)?
Its EC50 is greater than 100 µM.

Which results are given for `COc1ccc(C2CC=CCC2C#N)c(OC)c1OC` (mixture of isomers)?
EC50 (HCT-116; Homo sapiens, HCT-116): 113 µM; EC50 (Nicotiana tabacum [1]; Nicotiana tabacum): 2.29 µM; inhibition (Tubulin (Bos taurus) [2]): Active

For `COc1ccc([C@@H]2CC=CC[C@H]2[N+](=O)[O-])c(OC)c1OC` (racemic) [listing 1 of 2 here], which EC50 (HCT-116; hct-116) is on record?
The EC50 was 85 µM.

What about the EC50 (Nicotiana tabacum [1]) of the same compound?
The EC50 was 0.27 µM.

How did the EC50 (HCT-116; Homo sapiens, HCT-116) turn out when `COc1cccc([C@@H]2CC=CC[C@H]2[N+](=O)[O-])c1` (racemic) was run?
The EC50 was 143 µM.

And the EC50 (Nicotiana tabacum [1]; Nicotiana tabacum)?
The EC50 was 3.78 µM.

How did the Activity (Nicotiana tabacum [3]) turn out when `COc1ccc([C@@H]2CC=CC[C@H]2[N+](=O)[O-])c(OC)c1OC` (racemic) [listing 2 of 2 here] was run?
Its Activity is “Active”.

And the inhibition (Tubulin (Bos taurus) [2])?
The inhibition was “Active”.

What about the inhibition (Tubulin (Bos taurus) [4]) of the same compound?
Its inhibition is “Active”.

`COc1ccc([C@H]2CC=CC[C@H]2C#N)c(OC)c1OC` (single isomer, unassigned) was tested. Which EC50 (HCT-116; hct-116) did it give?
The EC50 was 142 µM.

With `COc1ccc([C@@H]2CC=CC[C@H]2[N+](=O)[O-])c(OC)c1OC` (single isomer, unassigned) as the compound, how does the EC50 (HCT-116; Homo sapiens, HCT-116) read?
Its EC50 is 71 µM.

What about the EC50 (Nicotiana tabacum [1]) of the same compound?
The EC50 was 1.96 µM.

For `COc1ccc([C@H]2CC=CC[C@@H]2C#N)c(OC)c1OC` (single isomer, unassigned; enantiomer I), which EC50 (HCT-116; hct-116) is on record?
The EC50 was 136 µM.

And the EC50 (Nicotiana tabacum [1])?
The EC50 was 0.667 µM.

Which EC50 (HCT-116; hct-116) does the source give for `COc1ccc([C@@H]2CC=CC[C@H]2[N+](=O)[O-])c(OC)c1OC` (single isomer, unassigned; enantiomer I) here?
The EC50 was 79 µM.

What about the EC50 (Nicotiana tabacum [1]) of the same compound?
Its EC50 is 0.1 µM.

With `COc1ccc([C@H]2CC=CC[C@@H]2C#N)c(OC)c1OC` (single isomer, unassigned; enantiomer II) as the compound, how does the EC50 (HCT-116; hct-116) read?
The EC50 was 47 µM.

And the EC50 (Nicotiana tabacum [1])?
Its EC50 is 7.17 µM.

How did the EC50 (HCT-116; hct-116) turn out when `COc1ccc([C@H]2CC=CC[C@H]2C#N)c(OC)c1OC` (single isomer, unassigned; enantiomer II) was run?
Its EC50 is 45 µM.

What about the EC50 (Nicotiana tabacum [1]; Nicotiana tabacum) of the same compound?
The EC50 was greater than 25 µM.

How did the EC50 (HCT-116; Homo sapiens, HCT-116) turn out when `COc1ccc(-c2ccc(OC)c(OC)c2OC)cc1` [2,3,4,4'-TETRAMETHOXYBIPHENYL] was run?
Its EC50 is 1.52 µM.

What about the EC50 (Nicotiana tabacum [1]; Nicotiana tabacum) of the same compound?
The EC50 was greater than 100 µM.

Which results are given for `COc1cc2c(c(OC)c1OC)-c1ccc(OC)c(=O)cc1[C@@H](NC(C)=O)CC2` [COLCHICINE]?
EC50 (HCT-116; Homo sapiens, HCT-116): 0.02 µM; Activity (Nicotiana tabacum [3]): Active; EC50 (Nicotiana tabacum [1]; Nicotiana tabacum): 356 µM
